What was measured:
Adenosine receptor A1 = molecular target: T1, Adenosine receptor A1 (Rattus norvegicus, UniProt P25099); experiment: Ability to inhibit binding of 1 nM [3H]cyclohexyladenosine to adenosine A1 receptor in rat cerebral cortical membranes; assay type: cell membranes, Membrane
T1 sequence (P25099 whole entry): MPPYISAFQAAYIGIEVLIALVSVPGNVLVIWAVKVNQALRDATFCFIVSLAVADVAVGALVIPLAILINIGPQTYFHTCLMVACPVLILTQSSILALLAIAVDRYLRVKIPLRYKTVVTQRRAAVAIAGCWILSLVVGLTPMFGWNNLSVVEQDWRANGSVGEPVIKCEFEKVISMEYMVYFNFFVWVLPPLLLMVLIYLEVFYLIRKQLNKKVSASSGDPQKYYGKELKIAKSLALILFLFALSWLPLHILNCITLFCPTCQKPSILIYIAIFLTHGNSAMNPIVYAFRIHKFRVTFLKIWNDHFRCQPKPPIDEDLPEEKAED
Method in brief: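 Displacement of 1 nM N6-[3H]cyclohexyladenosine from A1 sites in rat cerebral cortical membranes by a range of xanthine concentrations. Each point was run in triplicate in at least two separate experiments. IC50 was determined and converted to Ki. Values are mean ± SEM of two to five determinations.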

Adenosine receptor A2a = Adenosine receptor A2a (Cavia porcellus, UniProt P46616); experiment: Compound was evaluated for its ability to antagonise cyclic [3H]AMP accumulation in [3H]adenine-labeled guinea pig cerebral cortical slices.; assay type: functional
Cavia porcellus = organism: Cavia porcellus; experiment: Selectivity was expressed as the ratio is Ki of adenosine A1 receptor to that of adenosine A2 receptor
[1] = molecular target: Adenosine receptor A1 (Rattus norvegicus) (UniProt P25099); experiment: Inactive Selectivity was expressed as the ratio is Ki of A1-[…]

Chain of Adenosine receptor A2a (P46616 whole entry): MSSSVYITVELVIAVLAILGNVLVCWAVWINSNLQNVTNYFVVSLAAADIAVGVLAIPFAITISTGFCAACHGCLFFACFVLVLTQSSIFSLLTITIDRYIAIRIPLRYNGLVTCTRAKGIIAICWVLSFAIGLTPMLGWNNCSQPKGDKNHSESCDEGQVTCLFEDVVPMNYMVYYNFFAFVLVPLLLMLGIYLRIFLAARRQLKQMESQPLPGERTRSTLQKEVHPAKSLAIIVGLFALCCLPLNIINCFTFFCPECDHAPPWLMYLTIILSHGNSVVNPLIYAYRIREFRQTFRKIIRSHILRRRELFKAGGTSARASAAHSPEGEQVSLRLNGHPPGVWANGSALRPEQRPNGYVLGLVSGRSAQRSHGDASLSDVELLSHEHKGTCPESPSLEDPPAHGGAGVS

SMILES | Ki (Adenosine receptor A1) | Ki (Adenosine receptor A2a) | Selectivity ratio (Cavia porcellus) | Selectivity ratio [1]
CCCn1c(=O)c2c(ncn2C)n(CCC)c1=O | 7 µM | 1.2 µM | 5.8 | –
Cn1c(=O)c2c(ncn2CCCl)n(C)c1=O [7-CHLOROETHYLTHEOPHYLLINE] | 8 µM | 4.5 µM | 1.8 | –
CCCn1c(=O)c2nc[nH]c2n(CCC)c1=O | – | – | 0.3 | –
C=CCn1c(=O)c2c(ncn2C)n(C)c1=O | 47 µM | 6.5 µM | 7.2 | –
C=CCn1cnc2c1c(=O)n(C)c(=O)n2CC(C)C | 13 µM | 8.5 µM | 1.5 | –
C=CCn1cnc2c1c(=O)n(CCC)c(=O)n2CCC | 1.9 µM | 0.7 µM | 2.7 | –
CCn1c(=O)c2nc[nH]c2n(C)c1=O | 15 µM | 5 µM | 3 | –
CCCn1c(=O)n(C)c(=O)c2c1ncn2C | 24 µM | 9 µM | 2.7 | –
Cn1c(=O)n(CCO)c(=O)c2[nH]cnc21 | 85 µM | 50 µM | 1.7 | –
CC(C)n1c(=O)n(C)c(=O)c2[nH]cnc21 | 12 µM | 6 µM | 2 | –
CCCn1c(=O)c2c(ncn2Cc2ccccc2)n(CCC)c1=O | 1 µM | 1.5 µM | 0.7 | –
CCCn1cnc2c1c(=O)n(C)c(=O)n2C | 21 µM | 11 µM | – | 1.9
CC(C)Cn1c(=O)n(C)c(=O)c2nc[nH]c21 | – | – | 0.9 | –
CC(C)Cn1c(=O)n(C)c(=O)c2c1ncn2Cc1ccccc1 | 9 µM | 11 µM | 0.8 | –
C=CCn1c(=O)c2c(ncn2C)n(CC=C)c1=O | 18 µM | 4 µM | 4.5 | –
C#CCn1cnc2c1c(=O)n(C)c(=O)n2CC(C)C | 3.1 µM | 2.8 µM | 1.1 | –
CCCn1c(=O)c2c(ncn2CCC)n(CCC)c1=O | 2.6 µM | 1.4 µM | 1.9 | –

The remaining lines, values ahead:

Ki (Adenosine receptor A1) | Ki (Adenosine receptor A2a) | Selectivity ratio (Cavia porcellus) | Selectivity ratio [1] | SMILES
0.5 µM | – | 0.3 | – | CC(C)Cn1c(=O)c2nc[nH]c2n(CC(C)C)c1=O
105 µM | 135 µM | 0.8 | – | Cn1c(=O)c2c(ncn2CCO)n(C)c1=O [ETOFYLLINE]
10 µM | – | 2 | – | C=CCn1c(=O)c2nc[nH]c2n(CC=C)c1=O
33 µM | 10 µM | 3.3 | – | C=CCn1cnc2c1c(=O)n(C)c(=O)n2C
60 µM | 80 µM | 0.8 | – | Cn1c(=O)c2nc[nH]c2n(CCO)c1=O
6 µM | 14 µM | 0.4 | – | Cn1c(=O)c2c(ncn2Cc2ccccc2)n(C)c1=O
12 µM | 4.1 µM | 2.9 | – | C#CCn1cnc2c1c(=O)n(C)c(=O)n2C
40 µM | 68 µM | 0.6 | – | CC(=O)OCCn1cnc2c1c(=O)n(C)c(=O)n2C
3.3 µM | 3 µM | 1.1 | – | CCn1c(=O)c2nc[nH]c2n(CC)c1=O
13 µM | 11 µM | 1.2 | – | CCCn1cnc2c1c(=O)n(C)c(=O)n2CC(C)C
19 µM | 7 µM | 2.7 | – | CC(C)Cn1c(=O)n(C)c(=O)c2c1ncn2C
2 µM | 14 µM | 0.14 | – | O=c1c2[nH]cnc2n(Cc2ccccc2)c(=O)n1Cc1ccccc1
0.6 µM | 0.4 µM | 1.5 | – | C#CCn1cnc2c1c(=O)n(CCC)c(=O)n2CCC
38 µM | 5 µM | 9.5 | – | CCCn1c(=O)c2c(ncn2C)n(C)c1=O
– | 6 µM | 7.5 | – | C#CCn1c(=O)c2c(ncn2C)n(C)c1=O

Source: ChEMBL document CHEMBL1123548 (J Med Chem, 1986)
